ChEMBL document CHEMBL1955770, “Inhibition of S/G2 phase CDK4 reduces mitotic fidelity” (J Biol Chem, 2006)
pIC50: −log10 of the molar value. Activity calls are given as the source filed them. The rule behind the calls is not given here.

What was measured:
NCI-H460 = test: Antiproliferative activity against human H460a cells assessed as inhibition of S phase after 48 hrs by MTT assay; assay type: functional, cell-based; conditions: NCI-H460, 48 h
Procedure, shortened: (§1)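 Cells grown in DMEM with 3 mM HEPES and 10% Serum Supreme at 37 °C, 5% CO2. Proliferation read by MTT assay 48 h after drug addition; IC50 given as mean of two separate determinations, each in duplicate.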

HeLa [1] = test: Cell cycle arrest in human HeLa cells assessed as accumulation at G2/M phase at 2 uM treated 2 hr and measured 12 hr post double thymidine-synchrony release using propidium iodide staining by FACS analysis (reference value: 17 %); assay type: functional
Procedure, shortened: (§2)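 Cells harvested at set times post-release, fixed in 70% ethanol, stained with 5 μg/ml propidium iodide plus 0.5 mg/ml RNase A, and analysed by flow cytometry. Cell-cycle phase fractions calculated by ModFit.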

A2058 = test: Cell cycle arrest in human A2058 cells assessed as accumulation at G2/M phase at 2 uM treated 1 hr and measured 10 hr post double hydroxyurea-synchrony release using propidium iodide staining by FACS analysis (reference value: 65 %); assay type: functional
[2] = Cell cycle arrest in human SK-MEL-13 cells assessed as time taken to reach peak mitosis at 2 uM treated 1 hr and post double hydroxyurea-synchrony release using propidium iodide staining by FACS analysis; assay type: functional, cell-based
Procedure, shortened: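 SK-Mel-13 cells synchronized with 2 mM hydroxyurea, then treated with 2 μM CDK4 inhibitor or left untreated 1 h after release. Harvested at indicated times post-release, ethanol-fixed, propidium iodide/RNase stained, and DNA content read by FACS. Proportions of G1, S and G2/M cells derived with ModFit.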

HeLa [3] = test: Decrease in borealin protein expression in human HeLa cells at 2 uM measured 14 hr post thymidine-synchrony release by immunoblot analysis; assay type: functional, cell-based
Procedure, shortened: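 Synchronized HeLa cells given 2 μM CDK4 inhibitor in early S phase and harvested at set times post-release. Lysed in supplemented NETN buffer on ice for 20 min. Lysates run on SDS-PAGE and immunoblotted for survivin, borealin and other chromosomal passenger proteins, with ECL detection. Cyclin D3 served as loading control.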

HeLa [4] = test: Induction of abberent mitosis in human HeLa cells assessed as lagging chromosomes at 2 uM treated 1 hr and measured 12 hr post thymidine-synchrony release by fluorescence microscopy
HeLa [5] = test: Cell cycle arrest in human HeLa cells assessed as accumulation at G2/M phase at 2 uM treated 6 hr and measured 12 hr post double thymidine-synchrony release using propidium iodide staining by FACS analysis (reference value: 17 %); assay type: functional; procedure, shortened: as §2
HeLa [6] = test: Cell cycle arrest in human HeLa cells assessed as accumulation at S phase at 2 uM treated 6 hr and measured 10 hr post double thymidine-synchrony release using propidium iodide staining by FACS analysis (reference value: 1 %); assay type: functional; procedure, shortened: as §2
[7] = molecular target: Tyrosine-protein kinase Lck (Homo sapiens, UniProt P06239); test: Inhibition of Lck using fluorescent substrate by IMAP assay
Procedure, shortened: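 Run in-house using IMAP: phosphorylated fluorescent peptide substrate binds preferentially to immobilized metal beads, which quantifies kinase activity. ATP at 3× the Km of each enzyme.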

HeLa [8] = test: Cell cycle arrest in human HeLa cells assessed as accumulation at G1 phase at 2 uM treated 6 hr and measured 12 hr post double thymidine-synchrony release using propidium iodide staining by FACS analysis (reference value: 81 %); assay type: functional
[9] = molecular target: Cyclin-dependent kinase 1/cyclin B1 (Homo sapiens, UniProt P06493); test: Inhibition of human CDK1-GST-tagged cyclin B using his-tagged Rb as substrate after 30 mins by scintillation counting method; assay type: protein-complex assay
SW480 = test: Antiproliferative activity against human SW480 cells assessed as inhibition of S phase after 48 hrs by MTT assay; assay type: functional, cell-based; conditions: SW480, 48 h; procedure, shortened: as §1
MDA-MB-435 = test: Toxicity in human MDA-MB-435 cells at 8 uM by MTT assay; assay type: cell-based; conditions: mda-mb-435, 8 µM
HeLa [10] = test: Induction of abberent mitosis in human HeLa cells assessed as lagging chromosomes at astral side of spindle microtubules at 2 uM treated 1 hr and measured 12 hr post thymidine-synchrony release by fluorescence microscopy; assay type: functional, cell-based
[11] = Cell cycle arrest in Rb-competent human SK-MEL-13 cells assessed as accumulation at G1 phase at 2 uM after 24 hrs by FACS analysis; assay type: functional
Procedure, shortened: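 Ethanol-fixed cells stained with propidium iodide/RNase A, DNA content read by FACS, phase and sub-diploid fractions calculated with ModFit.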

HeLa [12] = test: Cell cycle arrest in human HeLa cells assessed as accumulation at G2/M phase at 2 uM treated 4 hr and measured 12 hr post double thymidine-synchrony release using propidium iodide staining by FACS analysis (reference value: 17 %); assay type: functional; procedure, shortened: as §2
[13] = molecular target: Ephrin type-B receptor 1 (Homo sapiens) (UniProt P54762); test: Inhibition of EPHB1 at 1 uM
[14] = molecular target: Calcium/calmodulin-dependent protein kinase kinase 1 (Homo sapiens) (UniProt Q8N5S9); test: Inhibition of CAMKK1 at 1 uM
[15] = molecular target: Myosin light chain kinase 2, skeletal/cardiac muscle (Homo sapiens) (UniProt Q9H1R3); test: Inhibition of MYLK2 at 1 uM
[16] = molecular target: Cytoplasmic tyrosine-protein kinase BMX (Homo sapiens) (UniProt P51813); test: Inhibition of BMX at 1 uM
Procedure, shortened: (§3)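 Competition binding screen across a kinase panel with compound at 1 μM. Read-out is % competition. Kinases not hit at this concentration were scored '<50'. No Kd was determined for hits.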

[17] = molecular target: Proto-oncogene tyrosine-protein kinase ROS (Homo sapiens) (UniProt P08922); test: Inhibition of ROS1 at 1 uM
[18] = molecular target: Mitogen-activated protein kinase 12 (Homo sapiens) (UniProt P53778); test: Inhibition of p38-gamma at 1 uM
[19] = molecular target: Serine/threonine-protein kinase PAK 6 (Homo sapiens) (UniProt Q9NQU5); test: Inhibition of PAK6 at 1 uM
[20] = molecular target: Serine/threonine-protein kinase B-raf (Homo sapiens) (UniProt P15056); test: Inhibition of BRAF at 1 uM; procedure, shortened: as §3
[21] = molecular target: Tyrosine-protein kinase ITK/TSK (Homo sapiens) (UniProt Q08881); test: Inhibition of ITK at 1 uM
[22] = molecular target: Vascular endothelial growth factor receptor 3 (Homo sapiens) (UniProt P35916); test: Inhibition of FLT4 at 1 uM
[23] = molecular target: RAF proto-oncogene serine/threonine-protein kinase (Homo sapiens) (UniProt P04049); test: Inhibition of RAF1 at 1 uM
[24] = molecular target: Ephrin type-A receptor 8 (Homo sapiens) (UniProt P29322); test: Inhibition of EPHA8 at 1 uM
[25] = molecular target: LIM domain kinase 1 (Homo sapiens) (UniProt P53667); test: Inhibition of LIMK1 at 1 uM
[26] = molecular target: Mitogen-activated protein kinase 11 (Homo sapiens) (UniProt Q15759); test: Inhibition of p38-beta at 1 uM
[27] = molecular target: Tyrosine-protein kinase Lyn (Homo sapiens) (UniProt P07948); test: Inhibition of LYN at 1 uM
[28] = molecular target: Fibroblast growth factor receptor 2 (Homo sapiens) (UniProt P21802); test: Inhibition of FGFR2 at 1 uM
Chain of Fibroblast growth factor receptor 2 (Homo sapiens) (P21802 22-821 limits assumed): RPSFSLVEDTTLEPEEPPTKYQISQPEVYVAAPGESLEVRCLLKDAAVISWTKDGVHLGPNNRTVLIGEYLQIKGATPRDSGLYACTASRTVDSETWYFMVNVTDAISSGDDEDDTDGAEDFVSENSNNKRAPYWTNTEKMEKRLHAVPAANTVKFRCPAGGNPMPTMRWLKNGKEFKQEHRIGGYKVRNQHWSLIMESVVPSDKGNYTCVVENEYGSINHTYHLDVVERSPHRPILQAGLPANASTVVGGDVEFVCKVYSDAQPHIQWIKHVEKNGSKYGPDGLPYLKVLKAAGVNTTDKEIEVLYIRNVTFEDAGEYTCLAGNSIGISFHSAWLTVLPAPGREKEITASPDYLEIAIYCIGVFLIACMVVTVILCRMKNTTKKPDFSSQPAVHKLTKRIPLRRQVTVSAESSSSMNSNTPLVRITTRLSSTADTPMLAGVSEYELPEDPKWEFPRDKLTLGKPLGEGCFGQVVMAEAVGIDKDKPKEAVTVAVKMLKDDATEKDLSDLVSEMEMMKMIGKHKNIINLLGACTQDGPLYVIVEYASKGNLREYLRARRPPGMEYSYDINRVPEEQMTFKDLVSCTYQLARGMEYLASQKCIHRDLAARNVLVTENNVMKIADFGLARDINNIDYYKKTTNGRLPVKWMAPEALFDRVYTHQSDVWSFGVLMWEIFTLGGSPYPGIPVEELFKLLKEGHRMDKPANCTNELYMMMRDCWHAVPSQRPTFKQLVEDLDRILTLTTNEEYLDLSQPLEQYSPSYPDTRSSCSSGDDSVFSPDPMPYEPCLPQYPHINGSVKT

Chain of Cyclin-dependent kinase 1/cyclin B1 (P06493 whole entry): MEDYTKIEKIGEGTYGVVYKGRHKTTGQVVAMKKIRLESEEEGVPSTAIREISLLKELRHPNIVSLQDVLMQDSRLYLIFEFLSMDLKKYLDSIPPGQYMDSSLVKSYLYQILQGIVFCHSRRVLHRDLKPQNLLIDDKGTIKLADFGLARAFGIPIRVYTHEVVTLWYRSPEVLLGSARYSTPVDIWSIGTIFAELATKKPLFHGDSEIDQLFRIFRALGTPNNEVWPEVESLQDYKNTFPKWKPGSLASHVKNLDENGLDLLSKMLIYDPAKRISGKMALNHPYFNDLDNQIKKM
Chain of Cyclin-dependent kinase 1/cyclin B1 (P14635 whole entry, further chain): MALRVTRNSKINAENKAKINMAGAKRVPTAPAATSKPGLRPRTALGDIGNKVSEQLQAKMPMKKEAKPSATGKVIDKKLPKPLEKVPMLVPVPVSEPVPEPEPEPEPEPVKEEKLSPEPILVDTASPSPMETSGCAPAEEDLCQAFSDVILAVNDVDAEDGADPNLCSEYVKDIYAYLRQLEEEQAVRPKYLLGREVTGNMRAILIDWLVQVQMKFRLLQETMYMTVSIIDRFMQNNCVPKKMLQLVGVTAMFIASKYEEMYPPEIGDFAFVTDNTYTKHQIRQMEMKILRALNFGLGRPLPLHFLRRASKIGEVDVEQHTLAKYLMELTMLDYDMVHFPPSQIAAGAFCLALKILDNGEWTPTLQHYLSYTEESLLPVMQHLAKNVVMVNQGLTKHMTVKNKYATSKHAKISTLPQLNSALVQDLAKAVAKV
Chain of Tyrosine-protein kinase Lck (P06239 whole entry): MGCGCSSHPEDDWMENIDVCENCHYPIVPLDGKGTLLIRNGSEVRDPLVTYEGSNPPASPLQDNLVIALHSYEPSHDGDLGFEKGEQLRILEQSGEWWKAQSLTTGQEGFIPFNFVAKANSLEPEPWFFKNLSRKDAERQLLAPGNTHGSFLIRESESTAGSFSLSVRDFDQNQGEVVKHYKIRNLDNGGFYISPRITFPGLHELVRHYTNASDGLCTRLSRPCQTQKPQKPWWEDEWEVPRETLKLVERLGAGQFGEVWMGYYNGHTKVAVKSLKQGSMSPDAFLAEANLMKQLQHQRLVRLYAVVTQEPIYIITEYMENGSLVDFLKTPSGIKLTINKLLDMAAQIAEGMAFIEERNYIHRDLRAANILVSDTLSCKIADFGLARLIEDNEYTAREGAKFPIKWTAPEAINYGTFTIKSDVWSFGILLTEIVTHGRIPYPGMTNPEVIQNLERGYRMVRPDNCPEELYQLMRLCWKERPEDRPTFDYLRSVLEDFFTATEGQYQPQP
Chain of Ephrin type-B receptor 1 (Homo sapiens) (P54762 whole entry): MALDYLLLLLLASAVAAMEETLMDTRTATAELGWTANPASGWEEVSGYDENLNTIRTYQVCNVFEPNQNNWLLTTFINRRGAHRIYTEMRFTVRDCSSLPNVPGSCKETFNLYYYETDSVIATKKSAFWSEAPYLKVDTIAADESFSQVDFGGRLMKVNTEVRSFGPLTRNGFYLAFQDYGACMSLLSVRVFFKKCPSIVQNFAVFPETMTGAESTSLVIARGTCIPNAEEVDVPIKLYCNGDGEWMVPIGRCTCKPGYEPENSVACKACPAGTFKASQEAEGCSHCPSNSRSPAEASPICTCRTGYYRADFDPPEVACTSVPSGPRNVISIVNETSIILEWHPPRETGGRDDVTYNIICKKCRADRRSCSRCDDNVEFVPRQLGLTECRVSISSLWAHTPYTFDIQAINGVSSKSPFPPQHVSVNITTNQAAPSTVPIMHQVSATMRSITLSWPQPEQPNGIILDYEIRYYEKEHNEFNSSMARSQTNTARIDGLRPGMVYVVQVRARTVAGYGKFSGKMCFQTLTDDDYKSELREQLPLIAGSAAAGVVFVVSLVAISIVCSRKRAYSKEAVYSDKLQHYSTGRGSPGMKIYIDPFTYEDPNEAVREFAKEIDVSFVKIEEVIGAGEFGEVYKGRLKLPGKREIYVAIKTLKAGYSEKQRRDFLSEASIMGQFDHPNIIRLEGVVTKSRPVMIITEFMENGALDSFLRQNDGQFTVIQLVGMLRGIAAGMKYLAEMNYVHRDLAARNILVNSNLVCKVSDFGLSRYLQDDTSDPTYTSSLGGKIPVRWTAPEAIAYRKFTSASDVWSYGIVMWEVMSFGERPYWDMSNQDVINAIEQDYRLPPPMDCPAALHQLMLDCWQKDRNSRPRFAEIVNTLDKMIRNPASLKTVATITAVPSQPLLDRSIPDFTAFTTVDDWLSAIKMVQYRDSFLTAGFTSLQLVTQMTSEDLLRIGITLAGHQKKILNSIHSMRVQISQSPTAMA
Chain of RAF proto-oncogene serine/threonine-protein kinase (Homo sapiens) (P04049 whole entry): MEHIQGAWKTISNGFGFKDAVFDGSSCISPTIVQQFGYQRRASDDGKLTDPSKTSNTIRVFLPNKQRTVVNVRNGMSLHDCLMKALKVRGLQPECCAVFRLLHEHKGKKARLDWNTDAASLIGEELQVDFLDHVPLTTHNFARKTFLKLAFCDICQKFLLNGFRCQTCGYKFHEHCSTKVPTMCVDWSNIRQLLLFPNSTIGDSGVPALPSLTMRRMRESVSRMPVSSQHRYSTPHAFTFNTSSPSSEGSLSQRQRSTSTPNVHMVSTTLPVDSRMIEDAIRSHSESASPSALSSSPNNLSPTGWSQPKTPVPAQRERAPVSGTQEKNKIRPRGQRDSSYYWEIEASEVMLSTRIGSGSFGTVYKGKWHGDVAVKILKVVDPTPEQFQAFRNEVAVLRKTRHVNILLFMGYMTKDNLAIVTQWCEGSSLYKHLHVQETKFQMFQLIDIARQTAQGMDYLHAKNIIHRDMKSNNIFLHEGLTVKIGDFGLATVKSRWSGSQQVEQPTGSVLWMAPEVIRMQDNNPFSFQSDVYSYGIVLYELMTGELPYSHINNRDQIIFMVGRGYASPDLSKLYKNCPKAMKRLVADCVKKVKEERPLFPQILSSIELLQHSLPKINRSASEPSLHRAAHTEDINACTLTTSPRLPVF
Chain of LIM domain kinase 1 (Homo sapiens) (P53667 whole entry, looked up, the tested form may be a part): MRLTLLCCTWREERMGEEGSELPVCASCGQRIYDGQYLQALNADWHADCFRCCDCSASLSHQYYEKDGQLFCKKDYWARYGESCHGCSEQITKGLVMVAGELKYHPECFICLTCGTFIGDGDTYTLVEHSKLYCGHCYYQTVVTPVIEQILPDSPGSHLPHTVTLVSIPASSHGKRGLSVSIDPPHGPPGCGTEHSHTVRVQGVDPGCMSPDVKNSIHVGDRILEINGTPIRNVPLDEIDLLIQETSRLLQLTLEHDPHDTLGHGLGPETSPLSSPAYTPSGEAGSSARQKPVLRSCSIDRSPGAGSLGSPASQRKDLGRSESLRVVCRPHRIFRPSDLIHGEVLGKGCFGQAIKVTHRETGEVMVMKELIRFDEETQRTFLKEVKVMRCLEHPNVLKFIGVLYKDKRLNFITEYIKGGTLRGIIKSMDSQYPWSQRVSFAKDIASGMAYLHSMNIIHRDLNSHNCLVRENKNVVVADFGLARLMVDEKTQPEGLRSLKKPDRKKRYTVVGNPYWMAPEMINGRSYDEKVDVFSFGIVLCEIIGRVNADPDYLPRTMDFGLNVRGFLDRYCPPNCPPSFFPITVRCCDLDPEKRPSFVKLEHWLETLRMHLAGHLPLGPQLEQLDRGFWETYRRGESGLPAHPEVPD
Chain of Calcium/calmodulin-dependent protein kinase kinase 1 (Homo sapiens) (Q8N5S9 whole entry, looked up): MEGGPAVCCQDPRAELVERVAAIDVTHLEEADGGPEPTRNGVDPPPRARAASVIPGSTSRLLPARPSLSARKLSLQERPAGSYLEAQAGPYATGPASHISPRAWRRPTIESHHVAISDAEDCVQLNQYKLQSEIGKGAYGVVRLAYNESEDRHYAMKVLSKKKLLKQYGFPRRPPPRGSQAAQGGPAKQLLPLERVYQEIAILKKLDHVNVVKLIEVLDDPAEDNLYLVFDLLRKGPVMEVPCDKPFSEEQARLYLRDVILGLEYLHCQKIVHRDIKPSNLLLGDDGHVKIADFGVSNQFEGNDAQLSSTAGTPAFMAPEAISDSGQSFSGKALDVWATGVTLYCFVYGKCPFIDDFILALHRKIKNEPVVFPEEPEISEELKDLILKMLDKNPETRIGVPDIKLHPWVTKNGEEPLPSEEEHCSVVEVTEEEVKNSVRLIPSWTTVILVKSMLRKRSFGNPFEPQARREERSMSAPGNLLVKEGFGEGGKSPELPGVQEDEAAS

| pIC50 (NCI-H460) | pIC50 [7] | pIC50 [9] | pIC50 (SW480) | SMILES | Activity (HeLa [1]) | Activity (A2058) | TIME [2] | Activity (HeLa [3]) | Activity (HeLa [4]) | Activity (HeLa [5]) | Activity (HeLa [6]) | Activity (HeLa [8]) | Activity (MDA-MB-435) | Activity (HeLa [10]) | Activity [11] | Activity (HeLa [12]) | other results |
| --- | --- | --- | --- | --- | --- | --- | --- | --- | --- | --- | --- | --- | --- | --- | --- | --- | --- |
| 5.94 | < 4.00 | 5.70 | 5.97 | COc1cccc(C(=O)c2sc(Nc3ccc(N4CCN(C(C)C)CC4)cc3)nc2N)c1 | 88% | 57% | 10 h | Active | 40% | 25% | 1% | 73% | Toxic | Active | 65% | 62% |  |
| 5.09 | < 4.00 | 5.52 | 5.44 | CN1CCN(c2ccc(Nc3nc(N)c(C(=O)c4ccc5c(c4)OCCO5)s3)cc2)CC1 | 88% | 57% | 10 h | Active | 40% | 25% | 1% | 73% | Toxic | Active | 65% | 62% | inhibition [13]: < 50%; inhibition [14]: < 50%; inhibition [15]: < 50%; inhibition [16]: < 50%; inhibition [17]: < 50%; inhibition [18]: < 50%; inhibition [19]: < 50%; inhibition [20]: < 50%; inhibition [21]: < 50%; inhibition [22]: < 50%; inhibition [23]: < 50%; inhibition [24]: < 50%; inhibition [25]: < 50%; inhibition [26]: < 50%; inhibition [27]: < 50%; inhibition [28]: < 50% |
